Data taken from ChEMBL document CHEMBL1152641, “Effect of potential amine prodrugs of selective neuronal nitric oxide synthase inhibitors on blood-brain barrier penetration” (Bioorg Med Chem, 2009).

Experiments:
[1] = Ratio of drug level from brain to blood in mouse at 10 umol/kg, ip; assay type: ADME, tissue-based
[2] = tested on: Brain; test: Drug level in mouse brain at […], ip; assay type: ADME, organism-based; details: in vivo, read-out: Drug uptake
In short: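 Mice were dosed i.p. with compound diluted in PBS to 1 mM, at 100 μL per 10 g, and sampled 10 min later. Brains were PBS-perfused through the left ventricle, removed, flash-frozen, homogenized in 2% formic acid water/acetonitrile (2:1) with internal standard, then cleaned by cation-exchange SPE. Quantified by positive-ESI LC-MS/MS against triplicate standard curves; μg/g converted to μM assuming density 1 g/mL; SEM.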

[3] = tested on: Mus musculus; test: Plasma concentration in mouse at 10 umol/kg, ip; assay type: ADME, organism-based; details: in vivo
In short: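 Mice were given an i.p. injection of a 1 mM PBS solution (100 μL per 10 g) and sampled at 10 min. Heparinized blood was centrifuged and the plasma flash-frozen at −20 °C. Plasma plus internal standard was diluted in 2% acetic acid, cleaned by mixed-mode cation-exchange SPE, and quantified by positive-ESI LC-MS/MS (MRM) against triplicate standard curves; values as SEM.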

[4] = tested on: Plasma; test: Metabolic stability in mouse plasma after 40 mins by HPLC in presence of NADPH
[5] = Metabolic stability in rat liver microsomes assessed compound remaining after 40 mins by HPLC in presence of NADPH; assay type: ADME, Microsome; details: read-out: Stability
In short: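 Compound (10 μL of 300 μM stock) in PBS with NADPH regeneration solutions A/B was equilibrated at 37 °C. Rat liver microsomes were added and samples incubated for 0, 10, 20 or 40 min. Reactions were quenched with acetonitrile, chilled to 0 °C, centrifuged, dried and reconstituted in 2% formic acid. HPLC peak areas were normalized to t = 0; minaprine served as activity control.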

[6] = tested on: Brain; test: Metabolic stability in mouse brain homogenate assessed degradation by HPLC in presence of NADPH; assay type: ADME, tissue-based
In short: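 Three fresh mouse brains were each homogenized in PBS (pH 7.4) with NADPH regeneration buffers A and B, then pooled. Compound was added from a 200 μM stock and incubated at 37 °C for 0, 10, 20 and 40 min. Samples were heat-stopped at 95 °C for 1 min. HPLC UV read-out was at 310 or 260 nm depending on the compound. Peak-area ratio to internal standard was normalized to t = 0.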

[7] = tested on: Mus musculus; test: Toxicity in mouse at 3.7 mg/kg, ip; assay type: organism-based; parameters: dose 3.7 mg/kg, route intraperitoneal; details: in vivo
[8] = tested on: Plasma; test: Metabolic stability in mouse plasma assessed as half life in presence of NADPH; assay type: ADME, cell-free
In short: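 Fresh heparinized mouse plasma was supplemented with NADPH regenerating system (solutions A and B), and compound was added from a 200 μM stock. Incubation was at 37 °C, with samples taken at 0, 10, 20 and 40 min. Samples were quenched with acetonitrile plus internal standard, centrifuged, dried and run on HPLC. Compound/internal-standard ratio was normalized to the t = 0 ratio.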

[9] = tested on: Liver microsomes; test: Metabolic stability in rat liver microsomes assessed degradation by HPLC in presence of NADPH; assay type: ADME, Microsome
In short: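 Rat liver microsomes were added to PBS containing NADPH regeneration buffers A and B and compound (from a 300 μM stock), pre-equilibrated at 37 °C. Incubation was at 37 °C for 0, 10, 20 and 40 min. Samples were quenched with acetonitrile, chilled, centrifuged, dried and reconstituted in 2% formic acid for HPLC. Peak area was normalized to t = 0. Minaprine was run in parallel as a P450 activity control.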

Kp [1]	concentration [2] [nM]	concentration [3] [nM]	remaining at 40 min [5] [%]	SMILES	also measured
0.024	39	1600		Cc1cc(N)nc(C[C@@H]2CNC[C@@H]2NCCNCCc2cccc(F)c2)c1	
0.015	18	1210	> 80	COC(=O)N(CCO[C@H]1CNC[C@H]1Cc1cc(C)cc(N)n1)CCc1cccc(F)c1 (racemic)	
0.008	39	4600	> 80	CC(=O)N(CCO[C@H]1CNC[C@H]1Cc1cc(C)cc(N)n1)CCc1cccc(F)c1 (racemic)	
0.046	73	1600		Cc1cc(N)nc(C[C@@H]2CNC[C@@H]2OCCNCCc2cccc(F)c2)c1 (racemic)	Activity [7]: Non-toxic

The next lines start with the molecule.

SMILES	Kp [1]	concentration [2] [nM]	concentration [3] [nM]	remaining at 40 min [5] [%]	also measured
CC(OC(=O)N[C@@H](CCCNC(=N)N[N+](=O)[O-])CNc1ccccc1)OC(=O)C(C)(C)C (stereo partly specified)					Stability [4]: Unstable
Cc1cc(N)nc(C[C@@H]2CNC[C@@H]2OCCN(CCc2cccc(F)c2)C(=O)OCc2ccccc2)c1 (racemic)	0.018	9	490	> 60	
Cc1cc(N)nc(C[C@@H]2CNC[C@@H]2OCCN=[N+]=[N-])c1 (racemic)					Stability [4]: Stable; Stability [6]: Stable
CC(OC(=O)N[C@@H](CCCNC(=N)N[N+](=O)[O-])CNc1ccccc1)OC(=O)C(C)(C)C (single isomer, unassigned; diastereomer 1)					t1/2 [8]: 10 min
CC(OC(=O)N[C@@H](CCCNC(=N)N[N+](=O)[O-])CNc1ccccc1)OC(=O)C(C)(C)C (single isomer, unassigned; diastereomer 2)					Stability [9]: Unstable; t1/2 [8]: 30 min; Stability [6]: Unstable
